Data on nine molecules can be found in ChEMBL document CHEMBL1138547, “Synthesis, biological evaluation and 2D-QSAR analysis of benzoxazoles as antimicrobial agents” (2009).

SMILES strings stand for the structures. In brackets after ≈: the same amount, converted by molar mass.

Common to all, as to type: functional
The subject of assay [1] is Bacillus subtilis. In words: Antimicrobial activity against ceftriazone-resistant Bacillus subtilis after 24 hrs. A digest of the protocol:
(§1)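 Twofold serial broth dilution in Mueller-Hinton broth. MHB was used both to dilute the bacterial suspension and for the twofold compound dilutions, giving 10^3 cfu/ml bacteria per well after inoculation. Solvent, medium and organism-only wells served as controls. Each organism was run in triplicate.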

For assay [2], the system named is Bacillus subtilis. In words: Antimicrobial activity against Bacillus subtilis ATCC 6633 after 24 hrs. Conditions: for MIC: Bacillus subtilis, ATCC 6633, 24 h. A digest of the protocol:
(§2)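 MIC by twofold serial dilution in Mueller-Hinton broth (MHB); MHB also used to dilute the bacterial suspension. Wells held 10^3 cfu/ml bacteria after inoculation. Controls: 80% DMSO, 20% EtOH, methanol, DMSO, PBS, organism alone and medium alone. Triplicate in each run. MIC taken as the lowest concentration completely inhibiting macroscopic growth.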

The subject of assay [3] is Candida albicans. Nature of the assay: Antimicrobial activity against multidrug-resistant Candida albicans isolates after 24 to 48 hrs. A digest of the protocol:
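Yeast broth microdilution following CLSI M27-A, with Sabouraud dextrose medium noted for antifungal assays. Fresh cultures at McFarland 0.5 (10^6 cfu/ml) were diluted to 10^4 cfu/ml and inoculated into twofold compound dilutions. Trays were incubated at 35 °C in a humid chamber and read at 48 h, in triplicate. MIC was the lowest concentration giving complete macroscopic growth inhibition.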

The subject of assay [4] is Staphylococcus aureus. Nature of the assay: Antimicrobial activity against Staphylococcus aureus ATCC 25923 after 24 hrs. Conditions: ATCC 25923, 24 h. In a few lines:
as §1

Assay [5] concerns Klebsiella pneumoniae. In words: Antimicrobial activity against multidrug-resistant Klebsiella pneumoniae after 24 hrs. In a few lines:
as §1

The subject of assay [6] is Escherichia coli. In words: Antimicrobial activity against Escherichia coli ATCC 25922 after 24 hrs. Conditions: ATCC 25922, 24 h. A digest of the protocol: as §2
For assay [7], the system named is Candida albicans. In words: Antimicrobial activity against Candida albicans ATCC 10231 after 24 to 48 hrs. In a few lines: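 Twofold serial dilution following CLSI M27-A. Yeast suspension made at 10^4 cfu/ml by diluting a fresh culture at McFarland 0.5 (10^6 cfu/ml). Inoculated into the diluted compound, incubated at 35 °C in a humid chamber, read after 48 h. Triplicate in each run. MIC is the lowest concentration completely inhibiting macroscopic growth.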

Assay [8] relates to Klebsiella pneumoniae. In words: Antimicrobial activity against Klebsiella pneumoniae RSHM 574 after 24 hrs. Conditions: RSHM 574, 24 h. In a few lines:
as §2

Assay [9] has as its system Pseudomonas aeruginosa. Nature of the assay: Antimicrobial activity against Pseudomonas aeruginosa ATCC […] after 24 hrs. A digest of the protocol: as §2
The test system of assay [10] is Escherichia coli. Nature of the assay: Antimicrobial activity against multidrug-resistant Escherichia coli after 24 hrs. A digest of the protocol:
as §1

Assay [11] deals with Staphylococcus aureus. In words: Antimicrobial activity against multidrug-resistant Staphylococcus aureus after 24 hrs. In a few lines: as §1

Take `O=[N+]([O-])c1ccc2nc(-c3ccc(F)cc3)oc2c1`: the MIC in assay [1] came to 25 mg/L (≈ 96.8 µM); in assay [2] it was 50 mg/L (≈ 194 µM); in [3], 100 mg/L (≈ 387 µM); in assay [4], 100 mg/L (≈ 387 µM); in [5], 100 mg/L (≈ 387 µM); in [6], 50 mg/L (≈ 194 µM). Besides, the MIC in assay [7] turned out to be 50 mg/L (≈ 194 µM); in [8], 50 mg/L (≈ 194 µM); in assay [9], 50 mg/L (≈ 194 µM); in [10] it was 100 mg/L (≈ 387 µM); in assay [11], 100 mg/L (≈ 387 µM). Further, the “log(1/C)” value in [2] was found to be 3.713.
For the molecule `Cc1ccc(Cc2nc3cc(N)ccc3o2)cc1`, the MIC in assay [1] came out at 25 mg/L (≈ 105 µM); in assay [2] it was 12.5 mg/L (≈ 52.5 µM); in [3], 50 mg/L (≈ 210 µM); in assay [4] it was 100 mg/L (≈ 420 µM); in assay [5], 100 mg/L (≈ 420 µM); in assay [6] it was 50 mg/L (≈ 210 µM). Further, the MIC in assay [7] is 100 mg/L (≈ 420 µM); in assay [8] it was 50 mg/L (≈ 210 µM); in [9] it was 50 mg/L (≈ 210 µM); in [10], 50 mg/L (≈ 210 µM); in assay [11], 100 mg/L (≈ 420 µM). In [2], the “log(1/C)” value is on record as 4.28.
In the case of `Nc1ccc2nc(-c3ccc(Br)cc3)oc2c1`, the MIC worked out at 25 mg/L (≈ 86.5 µM) in assay [1]; 25 mg/L (≈ 86.5 µM) in assay [2]; 50 mg/L (≈ 173 µM) in assay [3]; 100 mg/L (≈ 346 µM) in assay [4]; 100 mg/L (≈ 346 µM) in assay [5]; 50 mg/L (≈ 173 µM) in [6]. The MIC in [7] was determined as 100 mg/L (≈ 346 µM); in assay [8] it was 50 mg/L (≈ 173 µM); in [9] it was 50 mg/L (≈ 173 µM); in [10] it was 50 mg/L (≈ 173 µM); in assay [11], 100 mg/L (≈ 346 µM). The “log(1/C)” value in assay [2] worked out at 4.063.
Regarding `Nc1ccc2nc(Cc3ccc(Cl)cc3)oc2c1`, the MIC in assay [1] came out at 25 mg/L (≈ 96.6 µM); in assay [2], 12.5 mg/L (≈ 48.3 µM); in [3], 50 mg/L (≈ 193 µM); in assay [4], 100 mg/L (≈ 387 µM); in [5] it was 100 mg/L (≈ 387 µM); in assay [6] it was 50 mg/L (≈ 193 µM). In addition, the MIC was determined as 50 mg/L (≈ 193 µM) in [7]; 50 mg/L (≈ 193 µM) in [8]; 25 mg/L (≈ 96.6 µM) in assay [9]; 100 mg/L (≈ 387 µM) in assay [10]; 100 mg/L (≈ 387 µM) in [11]. In addition, the log(1/C) in [2] was determined as 4.32.
As to `O=[N+]([O-])c1ccc2nc(Cc3ccc(F)cc3)oc2c1`, the MIC in assay [1] was determined as 100 mg/L (≈ 367 µM); in assay [2], 12.5 mg/L (≈ 45.9 µM); in [3], 50 mg/L (≈ 184 µM); in [4], 100 mg/L (≈ 367 µM); in [5], 100 mg/L (≈ 367 µM); in assay [6], 50 mg/L (≈ 184 µM). The MIC in [7] turned out to be 100 mg/L (≈ 367 µM); in assay [8], 50 mg/L (≈ 184 µM); in [9], 50 mg/L (≈ 184 µM); in assay [10] it was 50 mg/L (≈ 184 µM); in assay [11], 100 mg/L (≈ 367 µM). In assay [2], the “log(1/C)” value worked out at 4.338.
For the molecule `O=[N+]([O-])c1ccc2nc(Cc3ccc(Cl)cc3)oc2c1`, the MIC in [1] was found to be 25 mg/L (≈ 86.6 µM); in assay [2] it was 12.5 mg/L (≈ 43.3 µM); in assay [3], 50 mg/L (≈ 173 µM); in assay [4] it was 200 mg/L (≈ 693 µM); in assay [5] it was 100 mg/L (≈ 346 µM); in assay [6], 50 mg/L (≈ 173 µM). Further, the MIC in assay [7] is 100 mg/L (≈ 346 µM); in [8] it was 50 mg/L (≈ 173 µM); in assay [9] it was 25 mg/L (≈ 86.6 µM); in assay [10], 100 mg/L (≈ 346 µM); in [11] it was 100 mg/L (≈ 346 µM). In addition, the “log(1/C)” value in assay [2] is listed as 4.364.
As to `O=[N+]([O-])c1ccc2nc(Cc3ccc(Br)cc3)oc2c1`, the MIC in assay [1] was found to be 25 mg/L (≈ 75 µM); in [2], 25 mg/L (≈ 75 µM); in [3], 100 mg/L (≈ 300 µM); in assay [4] it was 100 mg/L (≈ 300 µM); in [5], 100 mg/L (≈ 300 µM); in assay [6] it was 50 mg/L (≈ 150 µM). Also, the MIC in assay [7] turned out to be 50 mg/L (≈ 150 µM); in [8] it was 50 mg/L (≈ 150 µM); in assay [9] it was 25 mg/L (≈ 75 µM); in [10], 100 mg/L (≈ 300 µM); in [11] it was 100 mg/L (≈ 300 µM). Further, the “log(1/C)” value in [2] is given as 4.125.
Turning to `O=[N+]([O-])c1ccc2oc(-c3ccccc3)nc2c1`, the MIC in assay [1] came to 25 mg/L (≈ 104 µM); in assay [2], 12.5 mg/L (≈ 52 µM); in assay [3], 50 mg/L (≈ 208 µM); in assay [4], 200 mg/L (≈ 833 µM); in [5], 100 mg/L (≈ 416 µM); in [6], 50 mg/L (≈ 208 µM). For the same molecule, the MIC in assay [7] is 100 mg/L (≈ 416 µM); in assay [8], 50 mg/L (≈ 208 µM); in [9], 25 mg/L (≈ 104 µM); in assay [10], 50 mg/L (≈ 208 µM); in [11] it was 400 mg/L (≈ 1670 µM). In addition, the “log(1/C)” value in assay [2] is on record as 4.284.
As to `Nc1ccc2nc(-c3ccc(F)cc3)oc2c1`, the MIC in assay [1] came out at 50 mg/L (≈ 219 µM); in [2], 50 mg/L (≈ 219 µM); in assay [3], 50 mg/L (≈ 219 µM); in assay [4], 100 mg/L (≈ 438 µM); in [5], 100 mg/L (≈ 438 µM); in assay [6], 50 mg/L (≈ 219 µM). The MIC in assay [7] was 50 mg/L (≈ 219 µM); in assay [8], 50 mg/L (≈ 219 µM); in assay [9] it was 50 mg/L (≈ 219 µM); in assay [10], 100 mg/L (≈ 438 µM); in assay [11], 100 mg/L (≈ 438 µM). Also, the “log(1/C)” value in assay [2] was found to be 3.659.
